Experimental data: ChEMBL document CHEMBL1150226, “Cytotoxic constituents from leaves of Aglaia elliptifolia” (2001)
≈ marks a conversion by molar mass, not a printed value.

How the values were obtained:
Format in all cases: functional
Details in all cases: read-out: ED50 (the source's name)
[1] = tested on: A549; test: Cytotoxicity against human A549 cells
In short: (§1)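 Cell lines obtained from the American Type Culture Collection; the assay protocol itself is given only by reference to earlier work.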

[2] = tested on: HL-60; test: Cytotoxicity against human HL60 cells; in short: as §1
[3] = tested on: HT-29; test: Cytotoxicity against human HT-29 cells; in short: as §1
[4] = tested on: KB; test: Cytotoxicity against human KB cells
In short: (§2)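 KB and P-388 cells supplied by an academic laboratory (University of Illinois at Chicago); the assay protocol itself is given only by reference to earlier work.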

[5] = tested on: P388; test: Cytotoxicity against mouse P388 cells; in short: as §2

| Compound | EC50 [1] [µg/mL] | EC50 [2] [µg/mL] | EC50 [3] [µg/mL] | EC50 [4] [µg/mL] | EC50 [5] [µg/mL] |
| --- | --- | --- | --- | --- | --- |
| COc1ccc([C@@]23Oc4cc(OC)cc(OC)c4[C@]2(O)[C@H](O)[C@H](C(=O)O)[C@H]3c2ccccc2)cc1 [ROCAGLOIC ACID] | 0.00074 (≈ 0.00155 µM) | 0.00084 (≈ 0.00176 µM) | 0.00084 (≈ 0.00176 µM) | 0.0023 (≈ 0.00481 µM) | 0.0012 (≈ 0.00251 µM) |
| C/C=C(\C)C(=O)N[C@@H]1CCCN1C(=O)[C@@H]1[C@@H](c2ccccc2)[C@]2(c3ccc(OC)cc3)Oc3cc(OC)cc(OC)c3[C@@]1(O)[C@@H]2O [ELLIPTIFOLINE] | 18.9 (≈ 30.1 µM) | > 50 | > 50 | > 50 | 3.41 (≈ 5.42 µM) |
| C/C=C(\C)C(=O)NC(CCCO)NC(=O)/C=C/c1ccccc1 (stereo not given) | > 50 | 32.1 (≈ 101 µM) | > 50 | > 50 | 3.62 (≈ 11.4 µM) |
